In ChEMBL document CHEMBL1123369, “Synthesis and structure-activity relationships of new arylfluoronaphthyridine antibacterial agents” (1986):
In brackets after ≈: the same amount, converted by molar mass.

Legend:
Assay type in all cases: functional
Acinetobacter sp. = test: In vitro antibacterial activity against Acinetobacter species CMX669
Procedure, shortened: (§1)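 Twofold agar dilution in brain-heart infusion agar, test range 200 to 0.005 µg/mL, made from a 2000 µg/mL stock. Organisms grown overnight in BHI broth at 36 °C. About 10⁴ organisms inoculated per plate, then incubated 18 h at 36 °C. MIC taken as the lowest concentration giving no visible growth.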

Klebsiella aerogenes = test: In vitro antibacterial activity against Enterobacter aerogenes ATCC 13048; procedure, shortened: as §1
Klebsiella pneumoniae = test: In vitro antibacterial activity against Klebsiella pneumoniae 8045; procedure, shortened: as §1
Mus musculus [1] = test: In vivo dose(po) inhibiting systemic infections caused by Escherichia coli Juhl in mice
Procedure, shortened: (§2)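 CF-1 female mice, about 20 g. Infected ip with 0.5 mL of an 18-h BHI culture diluted in 5% hog gastric mucin to 100× LD₅₀. LD₅₀ set by 10-fold dilutions (Reed–Muench, day 6). Compound given in water or dilute NaOH, sc or po, total dose split at 1 and 5 h post-infection. At least 3 dose levels, 10 mice each. Deaths followed 6 days. ED₅₀ from day-6 cumulative mortality by trimmed Logit, with 95% confidence limits.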

Mus musculus [2] = test: In vivo dose(po) inhibiting systemic infections caused by Pseudomonas aeruginosa 5007 in mice; procedure, shortened: as §2
Mus musculus [3] = test: In vivo dose(po) inhibiting systemic infections caused by Staphylococcus aureus NCTC 10649 in mice; procedure, shortened: as §2
Mus musculus [4] = test: In vivo dose(sc) inhibiting systemic infections caused by Escherichia coli Juhl in mice
Procedure, shortened: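 Female CF-1 mice (~20 g) infected ip with 0.5 mL of 18-h BHI culture of E. coli Juhl diluted in 5% (w/v) hog gastric mucin to 100 times LD50 (LD50 from 10-fold dilutions, day-6 mortality, Reed-Muench). Compound dissolved in water (HCl salt) or dilute NaOH then water, given sc split equally at 1 and 5 h post-infection. 10 mice per dose, ≥3 doses. Deaths recorded 6 days; ED50 from day-6 cumulative mortality by trimmed Logit.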

Mus musculus [5] = test: In vivo dose(sc) inhibiting systemic infections caused by Pseudomonas aeruginosa 5007 in mice; procedure, shortened: as §2
Mus musculus [6] = test: In vivo dose(sc) inhibiting systemic infections caused by Staphylococcus aureus NCTC 10649 in mice; procedure, shortened: as §2
Mus musculus [7] = test: In vivo antibacterial activity against systemic infection caused by Pseudomonas aeruginosa 5007 in mice
Mus musculus [8] = test: In vivo antibacterial activity against systemic infection caused by Staphylococcus aureus NCTC 10649 in mice
Pseudomonas aeruginosa [9] = test: In vitro antibacterial activity against Pseudomonas aeruginosa 5007; procedure, shortened: as §1
Pseudomonas aeruginosa [10] = test: In vitro antibacterial activity against Pseudomonas aeruginosa K799/WT; procedure, shortened: as §1
Streptococcus pyogenes = test: In vitro antibacterial activity against Streptococcus pyogenes 930; procedure, shortened: as §1
Staphylococcus aureus [11] = test: In vitro antibacterial activity against Staphylococcus aureus ATCC 6538P; procedure, shortened: as §1
Enterococcus faecium = test: In vitro antibacterial activity against Streptococcus faecium ATCC 8043; procedure, shortened: as §1
Staphylococcus aureus [12] = test: In vitro antibacterial activity against Staphylococcus aureus CMX 686B; procedure, shortened: as §1
Mus musculus [13] = test: In vivo antibacterial activity against systemic infection caused by Escherichia coli Juhl in mice; procedure, shortened: as §2
[14] = tested on: Staphylococcus epidermidis; test: In vitro antibacterial activity against Staphylococcus epidermidis 3519; procedure, shortened: as §1
Escherichia coli = test: In vitro antibacterial activity against Escherichia coli Juhl; procedure, shortened: as §1
Mus musculus [15] = test: In vivo dose(po) inhibiting systemic infections caused by Pseudomonas aeruginosa 5007 in mice.; procedure, shortened: as §2
Mus musculus [16] = test: In vivo dose(po) inhibiting systemic infections caused by Staphylococcus aureus NCTC 10649 in mice.; procedure, shortened: as §2
Mus musculus [17] = test: In vivo dose(sc) inhibiting systemic infections caused by Pseudomonas aeruginosa 5007 in mice.; procedure, shortened: as §2
Mus musculus [18] = test: In vivo dose(sc) inhibiting systemic infections caused by Staphylococcus aureus NCTC 10649 in mice.; procedure, shortened: as §2
Mus musculus [19] = test: In vivo antibacterial activity against systemic infection caused by Pseudomonas aeruginosa 5007 in mice.; procedure, shortened: as §2
Mus musculus [20] = test: In vivo antibacterial activity against systemic infection caused by Staphylococcus aureus NCTC 10649 in mice.; procedure, shortened: as §2
Mus musculus [21] = test: In vivo dose(po) inhibiting systemic infections caused by Escherichia coli Juhl in mice.; procedure, shortened: as §2
Mus musculus [22] = test: In vivo antibacterial activity against systemic infection caused by Escherichia coli juhl in mice.; procedure, shortened: as §2
Mus musculus [23] = test: In vivo dose(sc) inhibiting systemic infections caused by Escherichia coli Juhl in mice.; procedure, shortened: as §2
Mus musculus [24] = test: In vivo antibacterial activity against systemic infection caused by Escherichia coli Juhl in mice.; procedure, shortened: as §2
Pseudomonas aeruginosa [25] = test: compound was evaluated in vitro for the antibacterial activity against Pseudomonas aeruginosa 5007; procedure, shortened: as §1

MIC (Acinetobacter sp.) | MIC (Klebsiella aerogenes) | MIC (Klebsiella pneumoniae) | MIC (Pseudomonas aeruginosa [10]) | MIC (Streptococcus pyogenes) | MIC (Staphylococcus aureus [11]) | MIC (Enterococcus faecium) | MIC (Staphylococcus aureus [12]) | MIC [14] | MIC (Escherichia coli) | Compound | MIC (Pseudomonas aeruginosa [9]) | ED50 (Mus musculus [15]) | ED50 (Mus musculus [16]) | ED50 (Mus musculus [17]) | ED50 (Mus musculus [18]) | MIC (Mus musculus [19]) | MIC (Mus musculus [20]) | also measured
0.39 µg/mL (≈ 1.01 µM) | 0.1 µg/mL (≈ 0.259 µM) | 0.1 µg/mL (≈ 0.259 µM) | 0.39 µg/mL (≈ 1.01 µM) | 1.56 µg/mL (≈ 4.04 µM) | 0.39 µg/mL (≈ 1.01 µM) | 3.1 µg/mL (≈ 8.02 µM) | 0.39 µg/mL (≈ 1.01 µM) | 0.78 µg/mL (≈ 2.02 µM) | 0.05 µg/mL (≈ 0.129 µM) | O=C(O)c1cn(-c2ccc(F)cc2)c2nc(N3CCNCC3)c(F)cc2c1=O | – | 19.9 mg/kg | 7.5 mg/kg | 6.9 mg/kg | 1.6 mg/kg | 0.39 µg/mL (≈ 1.01 µM) | 0.25 µg/mL (≈ 0.647 µM) | ED50 (Mus musculus [21]): 2.8 mg/kg; MIC (Mus musculus [24]): 0.05 µg/mL (≈ 0.129 µM); MIC (Pseudomonas aeruginosa [25]): 0.39 µg/mL (≈ 1.01 µM); ED50 (Mus musculus [23]): 1 mg/kg
0.1 µg/mL (≈ 0.259 µM) | 0.1 µg/mL (≈ 0.259 µM) | 0.05 µg/mL (≈ 0.129 µM) | 0.2 µg/mL (≈ 0.518 µM) | 0.2 µg/mL (≈ 0.518 µM) | 0.5 µg/mL (≈ 1.29 µM) | 0.39 µg/mL (≈ 1.01 µM) | 0.1 µg/mL (≈ 0.259 µM) | 0.1 µg/mL (≈ 0.259 µM) | 0.05 µg/mL (≈ 0.129 µM) | NC1CCN(c2nc3c(cc2F)c(=O)c(C(=O)O)cn3-c2ccc(F)cc2)C1 (stereo not given) | 0.1 µg/mL (≈ 0.259 µM) | 18.2 mg/kg | 1.6 mg/kg | 7.4 mg/kg | 0.5 mg/kg | 0.1 µg/mL (≈ 0.259 µM) | 0.06 µg/mL (≈ 0.155 µM) | –
0.39 µg/mL (≈ 1.01 µM) | 0.39 µg/mL (≈ 1.01 µM) | 0.1 µg/mL (≈ 0.258 µM) | 3.1 µg/mL (≈ 8 µM) | 0.78 µg/mL (≈ 2.01 µM) | 0.05 µg/mL (≈ 0.129 µM) | 1.56 µg/mL (≈ 4.03 µM) | 0.05 µg/mL (≈ 0.129 µM) | 0.2 µg/mL (≈ 0.516 µM) | 0.39 µg/mL (≈ 1.01 µM) | O=C(O)c1cn(-c2ccc(F)cc2)c2nc(N3CCC(O)C3)c(F)cc2c1=O (stereo not given) | 3.1 µg/mL (≈ 8 µM) | – | – | – | – | – | – | –

More lines, now with the values behind:

Compound | MIC (Acinetobacter sp.) | MIC (Klebsiella aerogenes) | MIC (Klebsiella pneumoniae) | MIC (Pseudomonas aeruginosa [10]) | MIC (Streptococcus pyogenes) | MIC (Staphylococcus aureus [11]) | MIC (Enterococcus faecium) | MIC (Staphylococcus aureus [12]) | MIC [14] | MIC (Escherichia coli) | MIC (Pseudomonas aeruginosa [9]) | ED50 (Mus musculus [15]) | ED50 (Mus musculus [16]) | ED50 (Mus musculus [17]) | ED50 (Mus musculus [18]) | MIC (Mus musculus [19]) | MIC (Mus musculus [20]) | also measured
O=C(O)c1cn(C2CC2)c2cc(N3CCNCC3)c(F)cc2c1=O [CIPROFLOXACIN] | 1.56 µg/mL (≈ 4.71 µM) | 0.05 µg/mL (≈ 0.151 µM) | 0.02 µg/mL (≈ 0.0604 µM) | 0.1 µg/mL (≈ 0.302 µM) | 0.39 µg/mL (≈ 1.18 µM) | 0.2 µg/mL (≈ 0.604 µM) | 0.2 µg/mL (≈ 0.604 µM) | 0.39 µg/mL (≈ 1.18 µM) | 0.39 µg/mL (≈ 1.18 µM) | – | 0.1 µg/mL (≈ 0.302 µM) | – | – | – | – | – | – | ED50 (Mus musculus [1]): 1.9 mg/kg; ED50 (Mus musculus [2]): 13.3 mg/kg; ED50 (Mus musculus [3]): 15.5 mg/kg; ED50 (Mus musculus [4]): 0.2 mg/kg; ED50 (Mus musculus [5]): 2.1 mg/kg; ED50 (Mus musculus [6]): 1.6 mg/kg; MIC (Mus musculus [7]): 0.1 µg/mL (≈ 0.302 µM); MIC (Mus musculus [8]): 0.25 µg/mL (≈ 0.754 µM); MIC (Mus musculus [13]): 0.02 µg/mL (≈ 0.0604 µM)
O=C(O)c1cn(-c2ccc(F)cc2F)c2nc(N3CCNCC3)c(F)cc2c1=O | 0.39 µg/mL (≈ 0.965 µM) | 0.2 µg/mL (≈ 0.495 µM) | 0.05 µg/mL (≈ 0.124 µM) | 0.39 µg/mL (≈ 0.965 µM) | 0.78 µg/mL (≈ 1.93 µM) | 0.2 µg/mL (≈ 0.495 µM) | 0.78 µg/mL (≈ 1.93 µM) | 0.2 µg/mL (≈ 0.495 µM) | 0.39 µg/mL (≈ 0.965 µM) | 0.05 µg/mL (≈ 0.124 µM) | 0.39 µg/mL (≈ 0.965 µM) | 7 mg/kg | 2.4 mg/kg | 4.6 mg/kg | 0.6 mg/kg | 0.39 µg/mL (≈ 0.965 µM) | 0.12 µg/mL (≈ 0.297 µM) | –
NC1CCN(c2nc3c(cc2F)c(=O)c(C(=O)O)cn3-c2ccc(F)cc2F)C1 (stereo not given) [TOSUFLOXACIN] | 0.1 µg/mL (≈ 0.247 µM) | 0.1 µg/mL (≈ 0.247 µM) | 0.02 µg/mL (≈ 0.0495 µM) | 0.39 µg/mL (≈ 0.965 µM) | 0.2 µg/mL (≈ 0.495 µM) | 0.05 µg/mL (≈ 0.124 µM) | 0.2 µg/mL (≈ 0.495 µM) | 0.05 µg/mL (≈ 0.124 µM) | 0.1 µg/mL (≈ 0.247 µM) | 0.02 µg/mL (≈ 0.0495 µM) | 0.2 µg/mL (≈ 0.495 µM) | 4.9 mg/kg | 1.4 mg/kg | 3.6 mg/kg | 0.2 mg/kg | 0.2 µg/mL (≈ 0.495 µM) | 0.03 µg/mL (≈ 0.0742 µM) | ED50 (Mus musculus [21]): 1.3 mg/kg; MIC (Mus musculus [22]): 0.02 µg/mL (≈ 0.0495 µM); ED50 (Mus musculus [23]): 0.2 mg/kg
O=C(O)c1cn(-c2ccccc2)c2nc(N3CCNCC3)c(F)cc2c1=O | 1.56 µg/mL (≈ 4.23 µM) | 0.39 µg/mL (≈ 1.06 µM) | 0.1 µg/mL (≈ 0.271 µM) | 1.56 µg/mL (≈ 4.23 µM) | 6.2 µg/mL (≈ 16.8 µM) | 1.56 µg/mL (≈ 4.23 µM) | 50 µg/mL (≈ 136 µM) | 1.56 µg/mL (≈ 4.23 µM) | 1.56 µg/mL (≈ 4.23 µM) | 0.2 µg/mL (≈ 0.543 µM) | 1.56 µg/mL (≈ 4.23 µM) | – | – | – | – | – | – | –
